Consider seven compounds from ChEMBL document CHEMBL1132114, “Chemical syntheses and biological studies on dimeric chimeras of oxytocin and the V(2)-antagonist, d(CH(2))(5)[D-Ile(2), Ile(4)]arginine vasopressin” (J Med Chem, 1999).

In test [1] the test system is Rattus norvegicus. The test is described as follows: In vivo antidiuretic in conscious rats. Type of test: functional, Urine. The gist of the method: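 Modified Burn test in conscious male Wistar rats fasted 16 h and loaded orally by catheter with tap water (4% of body weight). Compounds or saline injected subcutaneously at 1–100 nmol/kg. Urine collected over 5 h in metabolic cages. Groups of 4–5 rats; each dose run in 2–3 independent experiments.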

Test [2] concerns Rattus norvegicus. Nature of the test: Excreted total Na+ in 4% water loaded rats after administration of the compound. The format is functional. The gist of the method:
(§1)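 Conscious male Wistar rats fasted 16 h, given either no water load or tap water at 4% of body weight by stomach catheter; compound given subcutaneously at 50 nmol/kg right after loading. Rats kept in individual metabolic cages, urine collected over 5 h; total Na+ and K+ measured by flame spectrophotometry. Groups of 4–5 rats, 2–3 independent days; mean ± SEM.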

The test system of test [3] is Rattus norvegicus. Nature of the test: Volume of excreted urine in 5 hr after administration in 4% water loaded rats. The format is functional. The gist of the method:
(§2)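 Fasted (16 h) conscious male Wistar rats, without water load or loaded by stomach catheter with tap water at 4% of body weight, then dosed subcutaneously at 50 nmol/kg (saline control). Urine collected in individual metabolic cages and total volume recorded over 5 h. Groups of 4–5 rats, 2–3 independent days; mean ± SEM.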

The species entered for test [4] is Rattus norvegicus. Nature of the test: In vitro uterotonic activity was determined. The format is functional. The gist of the method:
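Uterine preparations from Wistar rats estrogenized 24–48 h beforehand were tested in vitro without magnesium ions. Synthetic oxytocin served as standard. Single or cumulative dose–response curves were built, and activity was obtained by comparing threshold doses of standard and analogue. Averages of 3–5 experiments, in IU/mg.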

Test [5] has as its system Rattus norvegicus. The test is described as follows: In vivo uterotonic activity in rats. The format is functional. The gist of the method: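 In vivo uterotonic test in Wistar rats estrogenized 24–48 h before the experiment, with compounds given intravenously. Synthetic oxytocin served as standard. Activity came from comparing threshold doses on dose–response curves. Averages of 3–5 experiments, in IU/mg.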

The test system of test [6] is Rattus norvegicus. The test is described as follows: In vivo pressor response in rats. The format is functional. The gist of the method:
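Vasopressor test in phenoxybenzamine-treated male Wistar rats against a synthetic arginine vasopressin standard. Activity came from comparing threshold doses of standard and analogue on dose–response curves. Averages of 3–5 experiments.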

Test [7] has as its system Rattus norvegicus. The test is described as follows: Excreted total Na+ in 0% water loaded rats after administration of the compound. The format is functional. The gist of the method:
as §1

For test [8], the system named is Rattus norvegicus. Nature of the test: Volume of excreted urine in 5 h after administration in 0% water loaded rats. The format is functional. The gist of the method: as §2
Test [9] is filed under the species Rattus norvegicus. The test is described as follows: diuresis half-time in 4% water loaded rats. The format is functional, organism-based. The gist of the method:
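After a 16-h fast, conscious male Wistar rats received tap water at 4% of body weight by stomach catheter, then compound subcutaneously at 50 nmol/kg. Urine output followed every 15 min for 5 h in metabolic cages. Half-time taken as the time at which half the water load was excreted. Mean ± SEM.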

The subject of test [10] is Rattus norvegicus. Nature of the test: Excreted total K+ in 4% water loaded rats after administration of the compound. The format is functional, organism-based. Summed up:
as §1

The subject of test [11] is Rattus norvegicus. The test is described as follows: Excreted total K+ in 0% water loaded rats after administration of the compound. Type of test: functional, organism-based. The gist of the method: as §1
The subject of test [12] is Rattus norvegicus. Nature of the test: Volume of excreted urine in 5 hr after administration in 0% water loaded rats. Type of test: functional. Summed up: as §2
Test [13] deals with Rattus norvegicus. Nature of the test: In vivo antidiuretic in anesth rats. Type of test: functional, Urine.

`CC[C@H](C)[C@@H]1NC(=O)[C@H](Cc2ccc(O)cc2)NC(=O)[C@@H](N)CSSC[C@@H](C(=O)N2CCC[C@H]2C(=O)N[C@@H](CC(C)C)C(=O)NCC(N)=O)NC(=O)[C@H](CC(N)=O)NC(=O)[C@H](CCC(N)=O)NC(=O)[C@H]([C@@H](C)CC)NC(=O)[C@H](Cc2ccc(O)cc2)NC(=O)[C@@H](N)CSSC[C@@H](C(=O)N2CCC[C@H]2C(=O)N[C@@H](CC(C)C)C(=O)NCC(N)=O)NC(=O)[C@H](CC(N)=O)NC(=O)[C@H](CCC(N)=O)NC1=O` [OXYTOCIN DIMER] displayed an Antidiuretic activity in [1] of about 10%. This compound also gave a Na in [2] of 1150 µmol. Moreover, the Volume of urine in [3] turned out to be 6.4 mL. The figures for the Uterotonic activity in [4] and in test [5] were 1.37 IU mg-1 and 13.8 IU mg-1, respectively. Further, the Pressor response in [6] is recorded as 0.5 IU mg-1.
Consider `CC[C@@H](C)[C@H]1NC(=O)CC2(CCCCC2)SSC[C@H](N)C(=O)N[C@@H](Cc2ccc(O)cc2)C(=O)N[C@@H]([C@@H](C)CC)C(=O)N[C@@H](CCC(N)=O)C(=O)N[C@@H](CC(N)=O)C(=O)N[C@H](C(=O)N2CCC[C@H]2C(=O)N[C@@H](CC(C)C)C(=O)NCC(N)=O)CSSC[C@@H](C(=O)N2CCC[C@H]2C(=O)N[C@@H](CCCN=C(N)N)C(=O)NCC(N)=O)NC(=O)[C@H](CC(N)=O)NC(=O)[C@H]([C@@H](C)CC)NC(=O)[C@H](Cc2ccccc2)NC1=O`, for which the Na in [7] amounted to 762 µmol; in [2], 375 µmol. The Volume of urine in test [8] amounted to 9.4 mL; in [3] it was 14.2 mL. Also, the Uterotonic activity in test [4] came out at 0.22 IU mg-1; in test [5], 1.1 IU mg-1. This compound also showed a Pressor response in test [6] of 0 IU mg-1.
Take `CC[C@@H](C)[C@H]1NC(=O)[C@H](Cc2ccc(O)cc2)NC(=O)[C@@H](N)CSSC[C@@H](C(=O)N2CCC[C@@H]2C(=O)N[C@@H](CC(C)C)C(=O)NCC(N)=O)NC(=O)[C@H](CC(N)=O)NC(=O)[C@@H](CCC(N)=O)NC(=O)[C@H]([C@@H](C)CC)NC(=O)[C@@H](Cc2ccc(O)cc2)NC(=O)[C@H](N)CSSC[C@H](C(=O)N2CCC[C@H]2C(=O)N[C@H](CC(C)C)C(=O)NCC(N)=O)NC(=O)[C@@H](CC(N)=O)NC(=O)[C@H](CCC(N)=O)NC1=O`: the T1/2 in test [9] turned out to be 3.47 h. The compound further yielded a K in [10] of 231 µmol.
In turn, `CC[C@@H](C)[C@H]1NC(=O)CC2(CCCCC2)SSC[C@@H](C(=O)N2CCC[C@@H]2C(=O)N[C@@H](CC(C)C)C(=O)NCC(N)=O)NC(=O)[C@H](CC(N)=O)NC(=O)[C@H](CCC(N)=O)NC(=O)[C@H]([C@@H](C)CC)NC(=O)[C@H](Cc2ccc(O)cc2)NC(=O)[C@@H](N)CSSC[C@H](C(=O)N2CCC[C@@H]2C(=O)N[C@H](CCCN=C(N)N)C(=O)NCC(N)=O)NC(=O)[C@@H](CC(N)=O)NC(=O)[C@@H]([C@H](C)CC)NC(=O)[C@@H](Cc2ccccc2)NC1=O` gave a T1/2 in [9] of 0.817 h. In addition, the K in [11] was determined as 200 µmol; in [10], 123 µmol.
On to `CC[C@H](C)[C@@H]1NC(=O)[C@H](Cc2ccc(O)cc2)NC(=O)[C@@H](N)CSSC[C@@H](C(=O)N2CCC[C@H]2C(=O)N[C@@H](CC(C)C)C(=O)NCC(N)=O)NC(=O)[C@H](CC(N)=O)NC(=O)[C@H](CCC(N)=O)NC1=O` [OXYTOCIN], for which the T1/2 in test [9] worked out at 2.97 h. For the same compound, the K in [11] was determined as 202 µmol; in test [10] it was 287 µmol. Besides, the values for the Antidiuretic activity in test [1] and in test [13] were 100% and 5 IU mg-1, respectively. Moreover, the figures for the Na in test [7] and in [2] were 563 µmol and 773 µmol, respectively. Moreover, the Volume of urine in test [12] was determined as 4.8 mL; in test [3], 11.3 mL. For the same compound, the Uterotonic activity in test [4] and in test [5] was 450 IU mg-1 in each case. For the same compound, the Pressor response in [6] is reported as 4.5 IU mg-1.
In the case of `CC[C@H](C)[C@@H]1NC(=O)CC2(CCCCC2)SSC[C@H](N)C(=O)N[C@@H](Cc2ccc(O)cc2)C(=O)N[C@@H]([C@@H](C)CC)C(=O)N[C@@H](CCC(N)=O)C(=O)N[C@@H](CC(N)=O)C(=O)N[C@H](C(=O)N2CCC[C@@H]2C(=O)N[C@@H](CC(C)C)C(=O)NCC(N)=O)CSSC[C@@H](C(=O)N2CCC[C@H]2C(=O)N[C@@H](CCCN=C(N)N)C(=O)NCC(N)=O)NC(=O)[C@H](CC(N)=O)NC(=O)[C@H]([C@@H](C)CC)NC(=O)[C@H](Cc2ccccc2)NC1=O`, the T1/2 in [9] was found to be 0.7 h. Besides, the K amounted to 217 µmol in test [11] and 162 µmol in test [10].
As for `CC[C@@H](C)[C@H]1NC(=O)CC2(CCCCC2)SSC[C@@H](C(=O)N2CCC[C@H]2C(=O)N[C@@H](CC(C)C)C(=O)NCC(N)=O)NC(=O)[C@H](CC(N)=O)NC(=O)[C@H](CCC(N)=O)NC(=O)[C@H]([C@@H](C)CC)NC(=O)[C@H](Cc2ccc(O)cc2)NC(=O)[C@@H](N)CSSC[C@@H](C(=O)N2CCC[C@H]2C(=O)N[C@@H](CCCN=C(N)N)C(=O)NCC(N)=O)NC(=O)[C@H](CC(N)=O)NC(=O)[C@H]([C@@H](C)CC)NC(=O)[C@H](Cc2ccccc2)NC1=O`, the Na in test [7] was 358 µmol; in [2] it was 480 µmol. Further, the Volume of urine in test [8] came to 6.3 mL; in test [3] it was 13.1 mL. Moreover, the Uterotonic activity in [4] and in [5] was 0.8 IU mg-1 in each case. The compound further displayed a Pressor response in test [6] of 0 IU mg-1.
